Results: ChEMBL document CHEMBL5625166, “Disulfide-incorporated lipid prodrugs of cidofovir: Synthesis, antiviral activity, and release mechanism” (Eur J Med Chem, 2023)

Legend:
Vaccinia virus [1] = assay: Antiviral activity against VACV infected in Vero cells assessed as reduction in cytopathic effect incubated for 96 hrs by neutral red based spectrophotometric analysis; type: functional, organism-based; settings: Orthopoxvirus vaccinia
[2] = Cytotoxicity against African green monkey Vero cells incubated for 72 hrs by neutral red based spectrophotometric analysis; type: toxicity, cell-based; settings: chlorocebus sabaeus
In short: (§1)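 Cells seeded at 3 × 10^4 cells/well and grown 24 h at 37 °C, 5% CO2. Two-fold compound dilutions starting at 200.0 μM applied for 72 h. Neutral red (40 μg/mL) added for 4 h, cells washed and destained in ethanol/acetic acid. OD read at 540 nm against cell-free blanks. CC50 from triplicates.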

A549 = assay: Cytotoxicity against human A549 cells incubated for 72 hrs by neutral red based spectrophotometric analysis; type: toxicity, cell-based; settings: a549, 72 h; in short: as §1
Human adenovirus 5 [3] = assay: Antiviral activity against AdV5 infected in A549 cells assessed as reduction in cytopathic effect incubated for 72 hrs by neutral red based spectrophotometric analysis; type: functional, organism-based; settings: Human mastadenovirus C, A549, 72 h
[4] = Therapeutic index, ratio of CC50 for human A549 cells to IC50 for AdV5 infected in human A549 cells; type: toxicity, cell-based; settings: read-out: Ratio CC50/IC50
Vaccinia virus [5] = assay: Antiviral activity against VACV infected in A549 cells assessed as reduction in cytopathic effect incubated for 96 hrs by neutral red based spectrophotometric analysis; type: functional, organism-based; settings: Orthopoxvirus vaccinia, A549, 96 h
[6] = Therapeutic index, ratio of CC50 for human A549 cells to IC50 for VAVC infected in human A549 cells; type: toxicity, cell-based; settings: read-out: Ratio CC50/IC50
[7] = Therapeutic index, ratio of CC50 for African green monkey Vero cells to IC50 for VAVC infected in african green monkey Vero cells; type: toxicity; settings: read-out: Ratio CC50/IC50
Lipid bilayer = assay: Induction of micelles formation in PBS at pH 7.4 by TEM analysis; type: physicochemical; settings: buffer
In short: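 Conjugates at 50.0 μM in pH 7.4 phosphate buffer, imaged by transmission electron microscopy for micelle formation.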

[8] = Stability of the compound in phosphate buffer at pH 7.4 assessed as compound remaining measured upto 400 mins in presence of GSH by HPLC method; type: physicochemical; settings: for remaining at 6.667 h: phosphate buffer with GSH, pH 7.4, read-out: Stability; for Stability: buffer, pH 7.4, 6.667 h
[9] = Stability of the compound in SIF assessed as remaining compound after 360 mins; type: ADME; settings: read-out: Stability
In short: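 Incubated in simulated intestinal fluid at 37 °C, remaining compound measured at 360 min.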

[10] = Stability in SGF assessed as remaining compound after 120 mins; type: ADME; settings: read-out: Stability
In short: (§2)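 Incubated in simulated gastric fluid at 37 °C, remaining compound measured at 120 min.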

[11] = Stability in human plasma assessed as half life; type: ADME, cell-free
In short: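 Incubated in pooled human plasma at 37 °C, half-life determined.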

Human adenovirus 5 [12] = assay: Potency index, ratio of BCV IC50 to test compound IC50 for antiviral activity against AdV5 infected in A549 cells assessed as reduction in cytopathic effect incubated for 72 hrs by neutral red based spectrophotometric analysis; type: functional
[13] = Stability of the compound in SGF after 120 mins; type: ADME; settings: simulated gi fluid, 2 h; in short: as §2
[14] = Stability of the compound in PBS at pH 7.4 assessed as micelles formation after 4 hrs in presence of GSH by TEM analysis; type: physicochemical; settings: buffer, pH 7.4, 4 h
In short: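 Micelles in pH 7.4 phosphate buffer re-imaged by TEM after 4 h incubation with GSH.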

[15] = Stability of the compound in phosphate buffer at pH 7.4 assessed as compound remaining measured after 360 mins in presence of GSH by HPLC method; type: physicochemical; settings: phosphate buffer with GSH, read-out: Stability
In short: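 Conjugate incubated with 20 mM GSH in pH 7.4 phosphate buffer at 37 °C. Percent remaining monitored by HPLC over time, up to 360 min.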

| Compound | IC50 (Vaccinia virus [1]) [µM] | CC50 [2] [µM] | CC50 (A549) [µM] | IC50 (Human adenovirus 5 [3]) [µM] | selectivity ratio [4] | IC50 (Vaccinia virus [5]) [µM] | selectivity ratio [6] | selectivity ratio [7] | Activity (Lipid bilayer) | remaining at 6.667 h [8] [%] | remaining at 6 h [9] [%] | remaining at 2 h [10] [%] | t1/2 [11] [h] | Ratio IC50 (Human adenovirus 5 [12]) | Stability [13] | Stability [14] | Stability [8] | remaining at 6 h [15] [%] |
| --- | --- | --- | --- | --- | --- | --- | --- | --- | --- | --- | --- | --- | --- | --- | --- | --- | --- | --- |
| CCCCCCCCCCCCSSCCCOP(=O)(O)CO[C@H](CO)Cn1ccc(N)nc1=O | 6.54 | 33.3 | 47.6 | 1.26 | 37.7 | 2.02 | 23.5 | 5.09 |  |  |  |  |  |  |  |  |  |  |
| CCCCCCCCCCCCCCCCSSCCCOP(=O)(O)CO[C@H](CO)Cn1ccc(N)nc1=O | 0.274 | 12.7 | 46.7 | 0.3 | 156 | 0.401 | 116 | 46.3 |  |  |  |  |  |  |  |  |  |  |
| CCCCCCCCCCCCSSCCCCOP(=O)(O)CO[C@H](CO)Cn1ccc(N)nc1=O | 0.861 | 35 | 80.6 | 0.255 | 317 | 1.05 | 76.8 | 40.6 |  |  |  |  |  |  |  |  |  |  |
| CCCCCCCCSSCCCCCCOP(=O)(O)CO[C@H](CO)Cn1ccc(N)nc1=O | 49.3 | > 200 | > 200 |  |  | > 50 | > 4 | > 4.05 |  |  |  |  |  |  |  |  |  |  |
| CCCCCCCCCCCCCCCCSSCCOP(=O)(O)CO[C@H](CO)Cn1ccc(N)nc1=O.N | 0.068 | 2.58 | 8.69 | 0.157 | 55.2 | 0.09 | 96.1 | 37.7 | Active | 81 | > 90 | 68 | 3.237 |  |  |  |  |  |
| CCCCCCCCCCCCCCCCSSCCCCOP(=O)(O)CO[C@H](CO)Cn1ccc(N)nc1=O.N | 0.304 | 12.5 | 31 | 0.134 | 232 | 1.65 | 18.8 | 41 | Active |  | > 90 |  | 4.375 | 2 | Stable |  |  |  |
| CCCCCCCCCCCCCCCCCCSSCCOP(=O)(O)CO[C@H](CO)Cn1ccc(N)nc1=O.N | 0.141 | 4.9 | 14.1 | 0.193 | 73.1 | 0.104 | 136 | 34.8 | Active | 93 |  |  |  |  |  | Stable |  |  |
| CCCCCCCCCCSSCCOP(=O)(O)CO[C@H](CO)Cn1ccc(N)nc1=O | 2.49 | 81.3 | 65.2 | 12.5 | 5.2 | 6.27 | 10.4 | 32.7 |  |  |  |  |  |  |  |  |  |  |
| CCCCCCCCCCSSCCCCOP(=O)(O)CO[C@H](CO)Cn1ccc(N)nc1=O | 40.6 | 95.8 | 162 |  |  | 45.7 | 3.55 | 2.36 |  |  |  |  |  |  |  |  |  |  |
| CCCCCCCCCCCCCCSSCCCCCCOP(=O)(O)CO[C@H](CO)Cn1ccc(N)nc1=O.N | 0.549 | 8.56 | 80.8 | 0.274 | 295 | 0.593 | 136 | 15.6 | Active |  |  |  |  |  |  |  | Stable |  |
| CCCCCCCCCCSSCCCCCCOP(=O)(O)CO[C@H](CO)Cn1ccc(N)nc1=O | 6.27 | 115 | 194 | 2.31 | 83.9 | 4.29 | 45.2 | 18.4 |  |  |  |  |  |  |  |  |  |  |
| CCCCCCCCCCCCSSCCCCCCOP(=O)(O)CO[C@H](CO)Cn1ccc(N)nc1=O.N | 0.854 | 15.2 | 134 | 0.185 | 725 | 0.838 | 160 | 17.8 |  |  | > 90 |  | 4.45 |  | Stable |  |  |  |
| CCCCCCCCCCCCCCSSCCCCOP(=O)(O)CO[C@H](CO)Cn1ccc(N)nc1=O.N | 0.517 | 18.1 | 44.3 | 0.384 | 115 | 0.599 | 74 | 35 |  |  |  |  |  |  |  |  | Stable |  |
| CCCCCCCCCCCCSSCCOP(=O)(O)CO[C@H](CO)Cn1ccc(N)nc1=O | 0.365 | 14.3 | 47 | 0.795 | 59.1 | 0.217 | 216 | 39.2 |  |  |  |  |  |  |  |  |  |  |
| CCCCCCCCCCCCCCSSCCCOP(=O)(O)CO[C@H](CO)Cn1ccc(N)nc1=O.N | 0.283 | 13.9 | 50.7 | 0.548 | 92.6 | 0.223 | 227 | 49.3 |  |  |  |  |  |  |  |  | Stable |  |
| CCCCCCCCCCCCCCSSCCOP(=O)(O)CO[C@H](CO)Cn1ccc(N)nc1=O.N | 0.096 | 6.53 | 14.7 | 0.157 | 93.7 | 0.079 | 186 | 68 | Active |  | > 90 | 77 | 2.144 |  |  |  |  | 13 |
| CCCCCCCCCCCCCCCCCCSSCCCOP(=O)(O)CO[C@H](CO)Cn1ccc(N)nc1=O | 0.436 | 9.87 | 32.3 | 1.86 | 17.3 | 0.724 | 44.6 | 22.7 |  |  |  |  |  |  |  |  |  |  |
| CCCCCCCCCCSSCCCOP(=O)(O)CO[C@H](CO)Cn1ccc(N)nc1=O | 31.5 | 182 | 130 |  |  | 22 | 5.91 | 5.77 |  |  |  |  |  |  |  |  |  |  |
| CCCCCCCCCCCCCCCCOCCCOP(=O)(O)CO[C@H](CO)Cn1ccc(N)nc1=O [BRINCIDOFOVIR] | 0.196 | 13.9 | 20.1 | 0.245 | 81.8 | 0.3 | 67 | 70.7 |  |  | > 90 | 43 | > 24 |  |  |  |  |  |
